# Results of several laboratories.
# Each line is one published result; the experiments were not run side by side.
# Cell line: Vero
# Effect on: cell growth or viability
SMILES,technique,time,IC50
COc1cccc2c1C(=O)c1c(O)c3c(c(O)c1C2=O)C[C@@](O)(C(=O)CO)C[C@@H]3O[C@H]1C[C@H](N)[C@H](O)[C@H](C)O1,MTT,72 h,2.1 µM
NC1=NN(C(=O)C=Cc2ccccc2)C(=O)C1N=Nc1ccccc1C(=O)O (stereo not shown),MTT,72 h,59.7 µM
O=C1C[C@@H](c2ccccc2)Oc2c(Cc3ccccc3O)c(O)c(Cc3ccccc3O)c(O)c21,MTT,72 h,48.7 µM
C[C@@H]1C[C@H]2[C@@H]3CCC4=CC(=O)C=C[C@]4(C)[C@@]3(F)[C@@H](O)C[C@]2(C)[C@@]1(O)C(=O)CO,MTT,48 h,80.1 µM
CO[C@H]1[C@H](O[C@H]([C@H]2O[C@@H](n3ccc(=O)[nH]c3=O)[C@H](O)[C@@H]2O)[C@H](NCCCNC(=O)[C@@H](NC(=O)[C@@H](NC(=O)N[C@H](C(=O)O)C(C)C)[C@@H]2CCN=C(N)N2)[C@@H](OC(=O)CCCCCCCCCCCCN(O)C(=N)N)C(C)C)C(=O)O)O[C@H](CN)[C@H]1O,WST-1,,> 35 µM
O=C1[C@H](CC[C@H](O)c2ccc(F)cc2)[C@@H](c2ccc(O)cc2)N1c1ccc(F)cc1,MTT,72 h,36.5 µg/mL
C/C(=N/NC(=O)c1cn(-c2ccccc2)nc1-c1ccc(Cl)cc1)c1c(O)cc(C)oc1=O,MTT,48 h,102 µM
CO[C@H]1[C@H](O[C@H]([C@H]2O[C@@H](n3ccc(=O)[nH]c3=O)[C@H](O)[C@@H]2O)[C@H](NCCCNC(=O)[C@@H](NC(=O)[C@@H](NC(=O)N[C@H](C(=O)O)C(C)C)[C@@H]2CCN=C(N)N2)[C@@H](O)C(C)C)C(=O)O)O[C@H](CN)[C@H]1O,WST-1,,> 35 µM
NC1=NC(=NS(=O)(=O)c2ccc(N)cc2)NC(=O)C1N=Nc1ccccc1C(=O)O (stereo not shown),MTT,72 h,57.4 µM
C/C(=N/NC(=O)c1cn(-c2ccccc2)nc1-c1ccccc1)c1c(O)cc(C)oc1=O,MTT,48 h,664 µM
